Assay outcomes as filed in PubChem BioAssay.
In the library only some 2% were active in any assay of this set; here they are far more common.
VIM-2 inh = inhibitors of Pseudomonas aeruginosa VIM-2 metallo-beta-lactamase; purified VIM-2, nitrocefin hydrolysis, epi-absorbance fluorescence; 290,000 compounds, 0.89% hits; inhibition, % at 5.6 µM;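 active = inhibition above the mean of all tested compounds plus 3 SD, cutoff set per screening run, cut at about 7.5% in these data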;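 note: red hydrolysis product quenches plate fluorescence so inhibitors raise well fluorescence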
IMP-1 inh-1 = inhibitors of Pseudomonas aeruginosa IMP-1 metallo-beta-lactamase. purified IMP-1, nitrocefin hydrolysis, epi-absorbance fluorescence. inhibition, % at 5.6 µM. 290,000 compounds, 0.45% hits. AID 1556;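 active = inhibition above the mean plus 3 SD of all compounds in the same screening run, cut at about 4.5% in these data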
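System: Purified IMP-1 | Read-out basis: Percent enzyme inhibition | Controls: IMP-1 with DMSO as 0%, enzyme-free DMSO as 100% | Replicates: One well per compound | Doses: 5.6 µM nominal single concentration | Detection: Epi-absorbance fluorescence, 480 nm excitation, 530 nm emission | Incubation: 25 °C, 15 min preincubation, 25 min reaction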
HKDC1 inh = HKDC1 (human) hexokinase inhibition | Q2TB90 | recombinant HKDC1, G6PDH/diaphorase resazurin coupled fluorescence | inhibition, % at 20 µM | 340,000 compounds, 0.16% hits;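 active = inhibition above about 35% when tested at 20 µM, limit read from the data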
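Test system: HK5 enzyme. Quantity: 5 µg/mL HK5 final. Reagent: glucose and ATP substrates. Schedule: 90 min reaction incubation at room temperature, dark. Technique: resazurin-to-resorufin fluorescence via G6PDH and diaphorase coupling, 525/613 nm. Control set: DMSO wells with and without enzyme mix.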
beta cell repl = MIN6 beta-cell proliferation induction | MIN6 cells proliferation, ATPlite luminescence, 48 h; cells starved in 0.2% serum; 100% = growth in 10% serum | 330,000 compounds, 0.29% hits | proliferation, % at 10 µM | AID 2380;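 active = compounds whose signal lies at least 3.5 SD above the mean of all wells on their plate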
ATG4B inhibitor = inhibitors of human ATG4B cysteine protease; ATG4B cleavage of LC3-PLA2, NBD-HPC fluorescence, 1 h; AID 504462; 340,000 compounds, 0.51% hits; inhibition, % at 8.33 µM; Q9Y4P1; in the data active = inhibition above about 40%
Target sequence (Q9Y4P1 whole entry, looked up): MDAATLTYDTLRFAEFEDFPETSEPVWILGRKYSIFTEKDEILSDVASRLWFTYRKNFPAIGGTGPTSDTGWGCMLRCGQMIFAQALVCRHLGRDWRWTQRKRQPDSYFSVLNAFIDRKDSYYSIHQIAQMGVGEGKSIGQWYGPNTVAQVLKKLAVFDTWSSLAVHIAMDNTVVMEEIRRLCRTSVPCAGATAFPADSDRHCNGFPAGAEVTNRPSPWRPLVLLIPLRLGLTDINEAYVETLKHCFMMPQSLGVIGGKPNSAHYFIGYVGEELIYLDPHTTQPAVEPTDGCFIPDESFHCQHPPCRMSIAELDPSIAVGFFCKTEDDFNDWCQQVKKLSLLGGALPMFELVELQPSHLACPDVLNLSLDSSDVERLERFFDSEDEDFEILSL
PvdQ inh = blocks Pseudomonas aeruginosa PvdQ acylase activity; purified PvdQ acylase, fluorescence plate reader; inhibition, % at 10 µM; 340,000 compounds, 0.063% hits; AID 488965; in the data active = inhibition above about 30%, passing the limit was not always enough
IMP-1 inh-2 = selectivity counter-screen for VIM-2 inhibitors: IMP-1 metallo-beta-lactamase inhibitors. inhibition, % at 5.6 µM. shares compounds with VIM-2 inh. 1,300 tested, under 10 active. AID 1856. purified IMP-1, nitrocefin hydrolysis, epi-absorbance fluorescence; call rule not given here
VIM-2 FRET ctr = inhibits VIM-2 in FRET assay to exclude epi-absorbance artifacts; shares compounds with VIM-2 inh; purified VIM-2, CCF2 FRET substrate hydrolysis; inhibition, % at 5.6 µM; 1,300 compounds, 23% hits; AID 1857;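 active = inhibition above the mean of all tested compounds plus 3 SD, cut at about 19% in these data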
TEM-1 counter = blocks E. coli TEM-1 beta-lactamase in VIM-2 selectivity screen | Purified TEM-1, nitrocefin hydrolysis, epi-absorbance fluorescence | shares compounds with VIM-2 inh | 1,300 compounds, 3% hits | inhibition, % at 5.6 µM;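 active = inhibition above that campaign's mean inhibition plus 3 SD, cut at about 0.46% in these data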
Target sequence (P62593 whole entry, looked up): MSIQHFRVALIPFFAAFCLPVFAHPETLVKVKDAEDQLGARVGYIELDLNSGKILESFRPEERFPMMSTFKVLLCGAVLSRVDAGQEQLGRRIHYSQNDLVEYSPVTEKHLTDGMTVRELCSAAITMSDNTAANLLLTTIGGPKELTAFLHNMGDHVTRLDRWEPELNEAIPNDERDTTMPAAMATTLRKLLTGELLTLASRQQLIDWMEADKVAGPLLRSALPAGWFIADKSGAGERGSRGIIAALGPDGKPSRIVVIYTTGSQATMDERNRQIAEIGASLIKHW
VIM-2 confirm 2 = confirmation of P. aeruginosa VIM-2 metallo-beta-lactamase inhibitors; shares compounds with VIM-2 inh; purified VIM-2, nitrocefin hydrolysis, epi-absorbance; inhibition, % at 5.6 µM; 1,300 compounds, 96% hits; AID 2187;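 active = inhibition of the VIM-2 beta-lactamase enzyme above about 11% from the earlier first-round screen, limit read from the data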
Each line names hits and unclear results; the compound was inactive in the other large screens (follow-up assays come after a bar, where shown).

Cc1c(OCC(=O)NCCCN2CCCC2=O)ccc2c3c(c(=O)oc12)CCC3	VIM-2 inh 23 | IMP-1 inh-2 inactive | VIM-2 FRET ctr inactive | TEM-1 counter inactive | VIM-2 confirm 2 29
c1ccc(-c2nc(NCc3ccco3)c3oc4ccccc4c3n2)cc1	none
COc1ccc(N(CC(=O)Nc2cccc(C)c2)S(=O)(=O)c2c(C)n[nH]c2C)cc1	none
O=C(c1ccco1)N1N=C(c2ccc(Cl)cc2)CC1c1ccco1 (stereo not drawn)	VIM-2 inh 35 | IMP-1 inh-2 inactive | VIM-2 FRET ctr 69 | TEM-1 counter inactive | VIM-2 confirm 2 44
COc1ccc(CNCC(O)(c2ccc(F)cc2)c2ccc(F)cc2)cc1	none
CC(Oc1cc2oc(=O)c3c(c2cc1Cl)CCC3)C(=O)NCCN1CCOCC1 (stereo not drawn)	VIM-2 inh 13.4 | IMP-1 inh-2 inactive | VIM-2 FRET ctr inactive | TEM-1 counter inactive | VIM-2 confirm 2 23.4
c1ccc2c(c1)nc(N1CCCCC1)c1ccccc12	none
CSc1ncccc1C(=O)Nc1cccc(S(=O)(=O)N(C)c2ccccc2)c1	none (no result: VIM-2 inh, IMP-1 inh-1)
Cc1cc(C(=O)CSc2nnc(NCc3ccccc3)s2)c(C)n1C	none
CCCCn1c(-c2nn(C)c(C)c2Cl)n[nH]c1=S	VIM-2 inh 36 | IMP-1 inh-2 inactive | VIM-2 FRET ctr 66 | TEM-1 counter inactive | VIM-2 confirm 2 46
O=C(COc1cc2oc(=O)c3c(c2cc1Cl)CCC3)NCCCn1ccnc1	VIM-2 inh 30 | IMP-1 inh-2 inactive | VIM-2 FRET ctr inactive | TEM-1 counter inactive | VIM-2 confirm 2 44
CN1CCN(C(=O)CSc2nc3c(c(=O)n(C)c(=O)n3C)n2C)CC1	VIM-2 inh 76 | IMP-1 inh-2 inactive | VIM-2 FRET ctr inactive | TEM-1 counter inactive | VIM-2 confirm 2 79
Cc1c(OCC(=O)NCCCN2CCCC2=O)ccc2c3c(c(=O)oc12)CCCC3	VIM-2 inh 12 | IMP-1 inh-2 inactive | VIM-2 FRET ctr inactive | TEM-1 counter inactive | VIM-2 confirm 2 21
CNC(=S)Nc1cc(Cl)ccc1Oc1ccccc1	none
Cc1ccc(-n2c(-c3nn(C)cc3Cl)n[nH]c2=S)cc1	VIM-2 inh 17 | IMP-1 inh-2 inactive | VIM-2 FRET ctr 50 | TEM-1 counter inactive | VIM-2 confirm 2 31
O=[N+]([O-])c1ccc(Cl)c(-c2ccc(/C=N/n3cnnc3)o2)c1	VIM-2 inh 45 | IMP-1 inh-2 inactive | VIM-2 FRET ctr inactive | TEM-1 counter inactive | VIM-2 confirm 2 52
COc1ccc(C(=O)NC(=S)Nc2ccc3oc(=O)ccc3c2)cc1[N+](=O)[O-]	none
CN(CCNC(=O)c1cc2c(=O)n(C)c3ccccc3c2n1C)Cc1ccccc1	VIM-2 inh 17 | IMP-1 inh-2 inactive | VIM-2 FRET ctr inactive | TEM-1 counter inactive | VIM-2 confirm 2 26
COc1ccc(C(=O)O)nc1C	none
O=C(COc1cc2oc(=O)c3c(c2cc1Cl)CCC3)Nc1ccccn1	none
COc1ccc(Nc2c3c(nc4ccccc24)CCCC3)cc1OC	VIM-2 inh 16 | IMP-1 inh-2 inactive | VIM-2 FRET ctr inactive | TEM-1 counter inactive | VIM-2 confirm 2 30
O=[N+]([O-])c1cc(-c2ccc(/C=N/n3cnnc3)o2)ccc1Cl	VIM-2 inh 44 | IMP-1 inh-2 inactive | VIM-2 FRET ctr inactive | TEM-1 counter inactive | VIM-2 confirm 2 58
O=C(Nc1ccc(N2CCCCC2)cc1)c1cccnc1	none
Cc1c(C)c2cc(Cl)c(OCC(=O)NCCCn3ccnc3)cc2oc1=O	VIM-2 inh 28 | IMP-1 inh-2 inactive | VIM-2 FRET ctr inactive | TEM-1 counter inactive | VIM-2 confirm 2 38
COCC(C)NC(=O)c1cccc([N+](=O)[O-])c1 (stereo not drawn)	none
N#CC1CCN(C(=O)c2ccc3c(Cl)c4c(nc3c2)CCCC4)CC1	none
CCCCn1c(-c2nn(C)cc2Cl)n[nH]c1=S	VIM-2 inh 39 | IMP-1 inh-2 inactive | VIM-2 FRET ctr 66 | TEM-1 counter inactive | VIM-2 confirm 2 48
CCOC(=O)c1ccc2ncc(C(=O)OCC)c(NCCCN3CCOCC3)c2c1	VIM-2 inh 26.4 | IMP-1 inh-2 inactive | VIM-2 FRET ctr inactive | TEM-1 counter inactive | VIM-2 confirm 2 53.2
O=C(COC(=O)Cn1cc(C(F)(F)F)ccc1=O)NCc1ccccc1	none (no result: VIM-2 inh, IMP-1 inh-1)
COc1ccc(C)cc1Nc1c2c(nc3ccccc13)CCC2	VIM-2 inh 19 | IMP-1 inh-2 inactive | VIM-2 FRET ctr inactive | TEM-1 counter inactive | VIM-2 confirm 2 28
Cc1nc(N2CCN(C(=O)c3ccco3)CC2)c2c3c(sc2n1)CC(C)CC3 (stereo not drawn)	none
Cc1c(Br)c([N+](=O)[O-])nn1CC(=O)NCCc1c[nH]c2ccccc12	none
CC12CCCCC1N(O)C(=O)C(=O)N2O (stereo not drawn)	VIM-2 inh 20.2 | IMP-1 inh-2 inactive | VIM-2 FRET ctr 34.0 | TEM-1 counter inactive | VIM-2 confirm 2 18.8
CNC[C@H](CC1CCCCC1)NC[C@H](CO)NCCc1cccc(C(F)(F)F)c1	VIM-2 inh 21.0 | IMP-1 inh-2 inactive | VIM-2 FRET ctr inactive | TEM-1 counter inactive | VIM-2 confirm 2 29.8
COc1ccc2c(c1)c1ncn(CCN3CCNCC3)c(=O)c1n2C	VIM-2 inh 14 | IMP-1 inh-2 inactive | VIM-2 FRET ctr inactive | TEM-1 counter inactive | VIM-2 confirm 2 31
CCOC(=O)C(N)CSC1CC(=O)N(CCc2ccccc2)C1=O (stereo not drawn)	none
O=C(Nc1ncc(Cc2ccccc2)s1)C1CCCO1 (stereo not drawn)	none
c1ccc2nc3c(nc2c1)c1ccccc1n3CCN1CCOCC1	VIM-2 inh 12.4 | IMP-1 inh-2 inactive | VIM-2 FRET ctr inactive | TEM-1 counter inactive | VIM-2 confirm 2 18.3
CC(C)(C)c1nnc(NS(=O)(=O)c2cc(Cl)ccc2Cl)s1	none
COc1ccc(NS(=O)(=O)c2ccc(C)cc2)c([N+](=O)[O-])c1	none
O=C(COc1cc2oc(=O)c3c(c2cc1Cl)CCC3)NCCN1CCOCC1	VIM-2 inh 23.2 | IMP-1 inh-2 inactive | VIM-2 FRET ctr inactive | TEM-1 counter inactive | VIM-2 confirm 2 29.7
